Drawing on ChEMBL document CHEMBL1141764, “Pentasaccharide glycosides from the roots of Ipomoea murucoides” (2005), this text covers EC50 and Activity for five molecules.

Common to all, as to type: functional
Experiment [1] deals with OVCAR-5. Briefly: Cytotoxicity against human OVCAR5 cells after 72 hrs. Conditions: OVCAR-5, 72 h, read-out: ED50 (the source's name). Put shortly: (§1)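 Cells kept in RPMI with 10% FBS at 37 °C, 5% CO2, humidified. Log-phase cells exposed in triplicate to 1.0-100 µg/mL for 72 h at 37 °C. Cell density read by protein analysis. ED50 (dose giving 50% inhibition of control growth) estimated from semilog plot of concentration (µg/mL) versus percent viable cells.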

Experiment [2] has as its system HCT-15. The experiment is described as follows: Cytotoxicity against human HCT15 cells after 72 hrs. To be noted: for EC50: HCT-15, 72 h, read-out: ED50 (the source's name). The essentials: as §1
The test system of experiment [3] is UISO-SQC1. Briefly: (§2) Cytotoxicity against human UISO-SQC1 cells after 72 hrs. The essentials:
as §1

Experiment [4] in a line: as §2. Conditions: UISO-SQC1, 72 h, read-out: ED50 (the source's name). Put shortly: as §1

In brackets after ≈: the same amount, converted by molar mass. Activity calls are given as the source filed them. The calls are words filed in the database; no cut-off is given here. Some results are limits rather than exact numbers.

Turning to `CCCCCCCCCCCC(=O)O[C@H]1[C@H](O[C@@H]2[C@@H](O)[C@H]3OC(=O)CCCCCCCCCC(CCCCC)O[C@@H]4O[C@H](C)[C@@H](O)[C@H](O)[C@H]4OC3O[C@H]2C)O[C@@H](C)[C@H](O[C@@H]2O[C@@H](C)[C@H](OC(C)=O)[C@@H](O)[C@H]2O[C@@H]2O[C@H](CO)[C@@H](O)[C@H](O)[C@H]2O)[C@H]1O` (stereo not given in full) [MURUCIN 1], the EC50 in experiment [1] worked out at 5 µg/mL (≈ 4.08 µM). The outcome in experiment [2] and in experiment [3] was inactive.
Regarding `CCCCCCCCCCCC(=O)O[C@H]1[C@H](O[C@@H]2[C@@H](O)[C@H]3OC(=O)CCCCCCCCCC(CCCCC)O[C@@H]4O[C@H](C)[C@@H](O)[C@H](O)[C@H]4OC3O[C@H]2C)O[C@@H](C)[C@H](O[C@@H]2O[C@@H](C)[C@H](OC(=O)CC)[C@@H](O)[C@H]2O[C@@H]2O[C@H](CO)[C@@H](O)[C@H](O)[C@H]2O)[C@H]1O` (stereo not given in full) [MURUCIN 2], the EC50 in experiment [1], in experiment [2] and in experiment [4] was > 20 µg/mL throughout.
Regarding `CCCCCCCCCCCC(=O)O[C@H]1[C@H](O[C@@H]2[C@@H](O)[C@H]3OC(=O)CCCCCCCCCC(CCCCC)O[C@@H]4O[C@H](C)[C@@H](O)[C@H](O)[C@H]4OC3O[C@H]2C)O[C@@H](C)[C@H](O[C@@H]2O[C@@H](C)[C@H](OC(=O)CCC)[C@@H](O)[C@H]2O[C@@H]2O[C@H](CO)[C@@H](O)[C@H](O)[C@H]2O)[C@H]1O` (stereo not given in full) [MURUCIN 3], the EC50 in experiment [1], in experiment [2] and in experiment [4] was > 20 µg/mL in each case.
Turning to `CCCCCCCCCCCC(=O)O[C@H]1[C@H](O[C@@H]2[C@@H](O)[C@H]3OC(=O)CCCCCCCCCC(CCCCC)O[C@@H]4O[C@H](C)[C@@H](O)[C@H](O)[C@H]4OC3O[C@H]2C)O[C@@H](C)[C@H](O[C@@H]2O[C@@H](C)[C@H](OC(=O)C(C)CC)[C@@H](O)[C@H]2O[C@@H]2O[C@H](CO)[C@@H](O)[C@H](O)[C@H]2O)[C@H]1O` (stereo not given in full) [MURUCIN 4], the EC50 in experiment [1], in experiment [2] and in experiment [4] was > 20 µg/mL each time.
Consider `CCCCCCCCCCCC(=O)O[C@H]1[C@H](O[C@@H]2[C@@H](O)[C@H]3OC(=O)CCCCCCCCCC(CCCCC)O[C@@H]4O[C@H](C)[C@@H](O)[C@H](O)[C@H]4OC3O[C@H]2C)O[C@@H](C)[C@H](O[C@@H]2O[C@@H](C)[C@H](OC(=O)C(C)C(C)O)[C@@H](O)[C@H]2O[C@@H]2O[C@H](CO)[C@@H](O)[C@H](O)[C@H]2O)[C@H]1O` (stereo not given in full) [MURUCIN 5], for which the EC50 in experiment [1], in experiment [2] and in experiment [4] was > 20 µg/mL throughout.
